Source: PMC9586281 (Proceedings of the National Academy of Sciences of the …, 2022)

Columns and labels:
[1] = required plasmid transfection for cellular introduction; cited from earlier work
[2] = tested on: FOXP3:NFAT; conditions: cited from earlier work
[3] = target: T1, ΔN FOXP3 (T182-P431) (Homo sapiens, UniProt Q9BZS1); test: Fluorescence polarization analysis; type: binding; conditions: FPA, 50 nM FITC-labeled peptide, 1× PBS pH 8, 1-15 min room temperature
T1 sequence (Q9BZS1 182-431): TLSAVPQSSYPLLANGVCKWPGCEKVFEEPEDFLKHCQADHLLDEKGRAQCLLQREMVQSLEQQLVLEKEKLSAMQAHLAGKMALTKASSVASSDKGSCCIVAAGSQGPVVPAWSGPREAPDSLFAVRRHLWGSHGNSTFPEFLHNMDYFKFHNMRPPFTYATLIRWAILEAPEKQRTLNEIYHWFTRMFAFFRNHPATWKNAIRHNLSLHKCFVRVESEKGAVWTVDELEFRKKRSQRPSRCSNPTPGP
In short: (§1)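 Solution-phase fluorescence polarization using recombinant truncated FOXP3 as the binding partner. Equilibrium binding constants were determined for stapled peptides and for their native unstapled peptide controls.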

[4] = tested on: Treg cell-mediated suppression of Tcon cell proliferation; test: Ex vivo suppression assay; type: cell-based, mice; conditions: Treg cells pretreated with peptide, 72 h coculture with Tcon cells
[5] = target: T2, LZCC FOXP3 (T182-M337) (Homo sapiens, UniProt Q9BZS1); test: Fluorescence polarization analysis; type: binding; conditions: FPA, 50 nM FITC-labeled peptide, 1× PBS pH 8, 1-15 min room temperature
T2 sequence (Q9BZS1 182-336 limits assumed): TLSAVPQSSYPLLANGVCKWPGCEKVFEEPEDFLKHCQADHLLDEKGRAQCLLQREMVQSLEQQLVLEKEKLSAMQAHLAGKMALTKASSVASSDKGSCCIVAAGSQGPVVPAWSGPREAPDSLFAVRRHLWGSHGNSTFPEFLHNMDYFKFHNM
In short: as §1

Row | Substance | Cell permeability [1] | Inhibition of FOXP3:NFAT [2] | KD, ΔN FOXP3 [3] | Inhibition of Treg cell-mediated suppression of target proliferation [4] | KD, LZCC FOXP3 [5]
1 | FOXP3 393–403: nonstructured peptide spanning a loop domain and the Wing1 region of the FKH domain of FOXP3 (KCFVRVESEKG; UniProt Q9BZS1 393-403, looked up, fragment) | not cell permeable | partially inhibit FOXP3:NFAT |  |  | 
2 | FOXP3(229-259): native, unstapled peptide control of hFOXP3 residues 229-259 (RAQCLLQREMVQSLEQQLVLEKEKLSAMQAH; UniProt Q9BZS1 229-259, looked up, fragment) |  |  | no binding | no ability to prevent Treg cell–mediated suppression of Tcon cell proliferation | no binding
